Legend:
HT-29 = assay: Growth inhibition of human HT-29 cells after 48 hrs by sulforhodamine B assay; type: functional; conditions: HT-29, 48 h
In short: (§1)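 Cultured in MEM with Earle's salts, L-glutamine, nonessential amino acids and sodium pyruvate at 37 C, 5% CO2. Plated at 5000 cells/well with 24 h attachment. Pure compounds were given as serial dilutions from DMSO in medium over 66.7-0.01 μg/mL final. SRB protein staining after TCA fixation at 0 and 48 h, read at 490 nm. GI50 came from comparison with vehicle-only and time-0 values.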

MCF7 = assay: Growth inhibition of human MCF7 cells after 48 hrs by sulforhodamine B assay; type: functional; conditions: MCF7, 48 h
In short: (§2)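 Grown in RPMI 1640 with L-glutamine plus 5% fetal bovine serum at 37 C, 5% CO2. Seeded at 5000 cells/well and allowed to attach 24 h. Pure compounds were added from DMSO as serial dilutions in medium over 66.7-0.01 μg/mL final. Cells were TCA-fixed and SRB-stained at 0 and 48 h, with absorbance read at 490 nm. GI50 was taken against vehicle-only and time-0 readings.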

NCI-H460 = assay: Growth inhibition of human H460 cells after 48 hrs by sulforhodamine B assay; type: functional; conditions: NCI-H460, 48 h; in short: as §2
SF-268 = assay: Growth inhibition of human SF268 cells after 48 hrs by sulforhodamine B assay; type: functional; conditions: SF-268, 48 h; in short: as §2
[1] = Growth inhibition of chinese hamster CHOK1 cells after 48 hrs by sulforhodamine B assay; type: cell-based, Cricetulus griseus; conditions: CHO-K1 cells; in short: as §1

Compound | GI50 (HT-29) | GI50 (MCF7) | GI50 (NCI-H460) | GI50 (SF-268) | GI50 at 48 h [1]
CC(C)=CCC1(CC=C(C)C)C[C@@H](O)C=CC1=O [COMOSONE A] | 19 µM | 14 µM | 19 µM | 13 µM | 17 µM
CC(=O)O[C@H]1CC(C)(C)C(=C=C/C(C)=C/C=C/C(C)=C/C=C/C=C(C)/C=C/C=C(\C)C(=O)C[C@@]23O[C@]2(C)C[C@@H](O)CC3(C)C)[C@](C)(O)C1 | 17 µM | 8 µM | 14 µM | 12 µM | 12 µM
C=CC(C)(C)c1cc(O)c(CC=C(C)C)cc1O [COMOSUSOL C] | 43 µM | 25 µM | 29 µM | 35 µM | 27 µM
C=CC(C)(C)C1=CC(=O)C(CC=C(C)C)=CC1=O | 37 µM | 26 µM | 41 µM | 17 µM | 17 µM
CC(C)=CCc1cc(O)cc(/C=C\C(C)(C)O)c1O [COMOSUSOL A] | 53 µM | 52 µM | 55 µM | 55 µM | 57 µM
C=CC(C)(C)c1cc(O)c(/C=C\C(C)(C)O)cc1O [COMOSUSOL B] | 6 µM | 6 µM | 6 µM | 5 µM | 6 µM
OC[C@@H](O)[C@H](O)[C@H](O)[C@@H](O)CO [GALACTITOL] | > 220 µM | > 220 µM | > 220 µM | > 220 µM | > 220 µM
C=CC(C)(C)c1cc(O)c(C(O)C(O)C(C)(C)O)cc1O (stereo not given) [COMOSUSOL D] | 51 µM | 46 µM | 54 µM | 59 µM | 63 µM
C=CC(C)(C)c1ccc(O)c(CC=C(C)C)c1 | 57 µM | 27 µM | 37 µM | 39 µM | 29 µM
